Reference: ChEMBL document CHEMBL5303300, “EUbOPEN Chemogenomics Library - Multiplex” (2023)
“And” between values parts separate entries of the source, which are not always exact repeats. Identical values can stand only once.

System: U2OS
Assay: Multiplex assay against U2OS
Assay type: toxicity, cell-based
Settings: human, number of replicates 2
Method in brief: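 At seeding, live cells were stained with Hoechst33342, BioTracker Green Microtubule Cytoskeleton Dye, MitoTracker Red and Annexin V Alexa Fluor 680. After compound addition they were imaged on a CQ1 microscope at 37°C and 5% CO2, and CellPathfinder machine-learning gating sorted them into Hoechst high-intensity objects or normal cells, with normal cells further split into healthy, pyknosed or fragmented nuclei and pyknosed cells into mitotic or apoptotic. Tubulin, mitochondrial-mass and membrane-permeability phenotypes are given as per cents of cells with healthy nuclei.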

[1] = 12 h, 1 µM, compound concentration 1 uM
[2] = 12 h, 10 µM, compound concentration 10 uM
[3] = 24 h, 1 µM, compound concentration 1 uM
[4] = 24 h, 10 µM, compound concentration 10 uM
[5] = 48 h, 1 µM, compound concentration 1 uM
[6] = 48 h, 10 µM, compound concentration 10 uM

With `O=C(Nc1ccnc(NC(=O)C2CC2)c1)c1c(Cl)cccc1Cl` the “Population Apoptotic (%)” value [1] was 33% and 84%, the “Population Hoechst High Intensity Objects (%)” value [1] was 0% and the “Population Membrane Permeable-Phenotype (%)” value [1] was 4% and 3%. The “Population Mitochondria Different-Phenotype (%)” value [1] was 0% and 4%, the “Population Normal (%)” value [1] was 100% and the “Population Tubulin-Different-Phenotype (%)” value [1] was 81% and 83%. The “Total Cell Count” value [1] was 114 and 143, the “Population Apoptotic (%)” value [2] was 60% and 58% and the “Population Healthy Nuclei (%)” value [2] was 36% and 74%. For the same compound, the “Population Hoechst High Intensity Objects (%)” value [2] was 0%, the “Population Mitochondria Different-Phenotype (%)” value [2] was 14% and 0% and the “Population Mitotic Cells (%)” value [2] was 40% and 41%. For the same compound, the “Population Normal (%)” value [2] was 100%, the “Population Pyknosed Nuclei (%)” value [2] was 26% and 19% and the “Population Tubulin-Different-Phenotype (%)” value [2] was 71% and 58%. For the same compound, the “Population Apoptotic (%)” value [3] was 60% and 90%, the “Population Hoechst High Intensity Objects (%)” value [3] was 0% and the “Population Membrane Permeable-Phenotype (%)” value [3] was 4% and 3%. For the same compound, the “Population Mitochondria Different-Phenotype (%)” value [3] was 0% and 2%, the “Population Normal (%)” value [3] was 99% and 100% and the “Population Pyknosed Nuclei (%)” value [3] was 3% and 12%. For the same compound, the “Population Tubulin-Different-Phenotype (%)” value [3] was 76% and 90%, the “Total Cell Count” value [3] was 131 and 182 and the “Population Apoptotic (%)” value [4] was 66% and 87%. For the same compound, the “Population Healthy Nuclei (%)” value [4] was 32% and 62%, the “Population Hoechst High Intensity Objects (%)” value [4] was 0% and the “Population Mitochondria Different-Phenotype (%)” value [4] was 10% and 0%. For the same compound, the “Population Mitotic Cells (%)” value [4] was 33% and 12%, the “Population Normal (%)” value [4] was 100% and the “Population Pyknosed Nuclei (%)” value [4] was 19% and 29%. The “Population Tubulin-Different-Phenotype (%)” value [4] was 70% and 66%, the “Population Apoptotic (%)” value [5] was 75% and 76% and the “Population Healthy Nuclei (%)” value [5] was 32% and 82%. For the same compound, the “Population Hoechst High Intensity Objects (%)” value [5] was 0%, the “Population Membrane Permeable-Phenotype (%)” value [5] was 5% and 1% and the “Population Mitochondria Different-Phenotype (%)” value [5] was 2% and 1%. The “Population Mitotic Cells (%)” value [5] was 25% and 23%, the “Population Normal (%)” value [5] was 99% and 100% and the “Population Pyknosed Nuclei (%)” value [5] was 3% and 10%. For the same compound, the “Population Tubulin-Different-Phenotype (%)” value [5] was 89% and 92%, the “Population Apoptotic (%)” value [6] was 100% and 80% and the “Population Hoechst High Intensity Objects (%)” value [6] was 0%. The “Population Membrane Permeable-Phenotype (%)” value [6] was 16% and 14%, the “Population Mitochondria Different-Phenotype (%)” value [6] was 16% and 6% and the “Population Mitotic Cells (%)” value [6] was 0% and 20%. For the same compound, the “Population Normal (%)” value [6] was 100% and 99%, the “Population Pyknosed Nuclei (%)” value [6] was 23% and 35% and the “Population Tubulin-Different-Phenotype (%)” value [6] was 50% and 68%.

`CNS(=O)(=O)c1ccc(N(C)C)c(Nc2ncnc3cc(OC)c(OC)cc23)c1` was tested, and the “Population Apoptotic (%)” value [1] was 100% and 61%, the “Population Healthy Nuclei (%)” value [1] was 73% and 84% and the “Population Hoechst High Intensity Objects (%)” value [1] was 0%. For the same compound, the “Population Membrane Permeable-Phenotype (%)” value [1] was 0%, the “Population Mitochondria Different-Phenotype (%)” value [1] was 0% and the “Population Normal (%)” value [1] was 100% and 99%. For the same compound, the “Population Pyknosed Nuclei (%)” value [1] was 11% and 12%, the “Population Tubulin-Different-Phenotype (%)” value [1] was 73% and 87% and the “Population Apoptotic (%)” value [2] was 50% and 64%. The “Population Healthy Nuclei (%)” value [2] was 44% and 86%, the “Population Hoechst High Intensity Objects (%)” value [2] was 0% and the “Population Membrane Permeable-Phenotype (%)” value [2] was 3% and 2%. For the same compound, the “Population Mitochondria Different-Phenotype (%)” value [2] was 0% and 2%, the “Population Mitotic Cells (%)” value [2] was 50% and 35% and the “Population Normal (%)” value [2] was 100%. The “Population Pyknosed Nuclei (%)” value [2] was 20% and 10%, the “Population Tubulin-Different-Phenotype (%)” value [2] was 42% and 64% and the “Total Cell Count” value [2] was 59 and 156. For the same compound, the “Population Apoptotic (%)” value [3] was 60% and 71%, the “Population Healthy Nuclei (%)” value [3] was 60% and 88% and the “Population Hoechst High Intensity Objects (%)” value [3] was 0%. The “Population Membrane Permeable-Phenotype (%)” value [3] was 5% and 1%, the “Population Mitochondria Different-Phenotype (%)” value [3] was 0% and 1% and the “Population Mitotic Cells (%)” value [3] was 40% and 28%. For the same compound, the “Population Normal (%)” value [3] was 100%, the “Population Pyknosed Nuclei (%)” value [3] was 16% and 9% and the “Population Tubulin-Different-Phenotype (%)” value [3] was 72% and 88%. For the same compound, the “Population Apoptotic (%)” value [4] was 87% and 63%, the “Population Healthy Nuclei (%)” value [4] was 66% and 82% and the “Population Hoechst High Intensity Objects (%)” value [4] was 0%. For the same compound, the “Population Membrane Permeable-Phenotype (%)” value [4] was 5% and 3%, the “Population Mitochondria Different-Phenotype (%)” value [4] was 5% and 1% and the “Population Mitotic Cells (%)” value [4] was 12% and 36%. For the same compound, the “Population Normal (%)” value [4] was 100% and 99%, the “Population Pyknosed Nuclei (%)” value [4] was 13% and 14% and the “Population Tubulin-Different-Phenotype (%)” value [4] was 51% and 64%. The “Population Apoptotic (%)” value [5] was 50% and 76%, the “Population Healthy Nuclei (%)” value [5] was 69% and 90% and the “Population Hoechst High Intensity Objects (%)” value [5] was 0%. For the same compound, the “Population Membrane Permeable-Phenotype (%)” value [5] was 4% and 0%, the “Population Mitochondria Different-Phenotype (%)” value [5] was 2% and 0% and the “Population Mitotic Cells (%)” value [5] was 50% and 23%. The “Population Normal (%)” value [5] was 100%, the “Population Pyknosed Nuclei (%)” value [5] was 10% and 5% and the “Population Tubulin-Different-Phenotype (%)” value [5] was 82% and 92%. The “Population Apoptotic (%)” value [6] was 83% and 66%, the “Population Healthy Nuclei (%)” value [6] was 52% and 78% and the “Population Hoechst High Intensity Objects (%)” value [6] was 0%. For the same compound, the “Population Membrane Permeable-Phenotype (%)” value [6] was 13% and 5%, the “Population Mitochondria Different-Phenotype (%)” value [6] was 1% and 5% and the “Population Mitotic Cells (%)” value [6] was 16% and 33%. For the same compound, the “Population Normal (%)” value [6] was 99%, the “Population Pyknosed Nuclei (%)” value [6] was 11% and 14% and the “Population Tubulin-Different-Phenotype (%)” value [6] was 58% and 68%.

With `Cc1cn(CCN2CCN(c3ccccc3-c3cc(C#N)cc(C(=O)NCCCN4CCCC4)c3)CC2)c2ccccc12` the “Population Apoptotic (%)” value [1] was 100% and 75%, the “Population Healthy Nuclei (%)” value [1] was 73% and 79% and the “Population Hoechst High Intensity Objects (%)” value [1] was 0%. For the same compound, the “Population Membrane Permeable-Phenotype (%)” value [1] was 8% and 10%, the “Population Mitochondria Different-Phenotype (%)” value [1] was 25% and 38% and the “Population Mitotic Cells (%)” value [1] was 0% and 25%. The “Population Normal (%)” value [1] was 100%, the “Population Pyknosed Nuclei (%)” value [1] was 10% and 16% and the “Population Tubulin-Different-Phenotype (%)” value [1] was 38% and 27%. For the same compound, the “Population Apoptotic (%)” value [2] was 100% and 82%, the “Population Fragmented Nuclei (%)” value [2] was 37% and 13% and the “Population Healthy Nuclei (%)” value [2] was 37% and 53%. The “Population Hoechst High Intensity Objects (%)” value [2] was 0%, the “Population Membrane Permeable-Phenotype (%)” value [2] was 33% and 41% and the “Population Mitochondria Different-Phenotype (%)” value [2] was 62% and 56%. The “Population Mitotic Cells (%)” value [2] was 0% and 17%, the “Population Normal (%)” value [2] was 100% and the “Population Pyknosed Nuclei (%)” value [2] was 25% and 33%. For the same compound, the “Population Tubulin-Different-Phenotype (%)” value [2] was 91%, the “Total Cell Count” value [2] was 64 and 135 and the “Population Apoptotic (%)” value [3] was 73% and 87%. For the same compound, the “Population Healthy Nuclei (%)” value [3] was 54% and 85%, the “Population Hoechst High Intensity Objects (%)” value [3] was 0% and the “Population Membrane Permeable-Phenotype (%)” value [3] was 8% and 7%. For the same compound, the “Population Mitochondria Different-Phenotype (%)” value [3] was 23% and 47%, the “Population Mitotic Cells (%)” value [3] was 26% and 12% and the “Population Normal (%)” value [3] was 100%. The “Population Pyknosed Nuclei (%)” value [3] was 24% and 12%, the “Population Tubulin-Different-Phenotype (%)” value [3] was 29% and 24% and the “Population Apoptotic (%)” value [4] was 90% and 88%. For the same compound, the “Population Fragmented Nuclei (%)” value [4] was 18% and 32%, the “Population Healthy Nuclei (%)” value [4] was 42% and 24% and the “Population Hoechst High Intensity Objects (%)” value [4] was 0% and 1%. For the same compound, the “Population Membrane Permeable-Phenotype (%)” value [4] was 65% and 35%, the “Population Mitochondria Different-Phenotype (%)” value [4] was 47% and 78% and the “Population Mitotic Cells (%)” value [4] was 9% and 12%. For the same compound, the “Population Normal (%)” value [4] was 99% and 98%, the “Population Pyknosed Nuclei (%)” value [4] was 39% and 43% and the “Population Tubulin-Different-Phenotype (%)” value [4] was 94% and 92%. For the same compound, the “Total Cell Count” value [4] was 162 and 59, the “Population Apoptotic (%)” value [5] was 88% and 81% and the “Population Healthy Nuclei (%)” value [5] was 60% and 81%. For the same compound, the “Population Hoechst High Intensity Objects (%)” value [5] was 0%, the “Population Mitochondria Different-Phenotype (%)” value [5] was 11% and 26% and the “Population Mitotic Cells (%)” value [5] was 11% and 18%. For the same compound, the “Population Normal (%)” value [5] was 100%, the “Population Pyknosed Nuclei (%)” value [5] was 22% and 14% and the “Population Tubulin-Different-Phenotype (%)” value [5] was 24% and 31%. The “Population Apoptotic (%)” value [6] was 100% and 92%, the “Population Fragmented Nuclei (%)” value [6] was 17% and 50% and the “Population Hoechst High Intensity Objects (%)” value [6] was 0% and 1%. For the same compound, the “Population Membrane Permeable-Phenotype (%)” value [6] was 74% and 40%, the “Population Mitochondria Different-Phenotype (%)” value [6] was 48% and 20% and the “Population Mitotic Cells (%)” value [6] was 0% and 7%. The “Population Normal (%)” value [6] was 100% and 98%, the “Population Pyknosed Nuclei (%)” value [6] was 38% and 41% and the “Population Tubulin-Different-Phenotype (%)” value [6] was 94% and 80%. For the same compound, the “Total Cell Count” value [6] was 168 and 63.
